Compound activity from PubChem BioAssay.
KCNQ1 block – inhibitors of human KCNQ1 channel, primary screen, cell-based, thallium flux, high-throughput. Potassium voltage-gated channel subfamily KQT member 1 (Homo sapiens), P51787. CHO-K1 KCNQ1, FluxOR thallium flux fluorescence; active compounds read high. B-score at 10 µM. 310,000 tested, 1.3% active. AID 2642, 2010;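 active = compounds whose thallium flux B-score, printed positive for inhibition, exceeds three library SD while starting fluorescence stays within three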;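 also: channel opened by potassium depolarization with thallium stimulus after 20 min compound exposure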
hERG rescue – hERG rescue from dofetilide block, primary screen, cell-based, CHO-hERG, FluxOR thallium flux, dofetilide IC70. AID 1511, 2009. activation (rescue from dofetilide block), less the hit threshold, % at 10 µM. 310,000 tested, 0.51% active. dofetilide IC70 present;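 active = activation above the mean of controls blocked by dofetilide plus 5 SD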;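 also: thallium influx through hERG after potassium depolarization seen as dye fluorescence rise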
KCNK9 block – KCNK9 potassium channel inhibitors, primary screen, HEK293 cells, thallium flux | B-score at 10 µM | 310,000 tested, 1.2% active | FluxOR thallium flux fluorescence; active compounds read low | Potassium channel subfamily K member 9 (Homo sapiens), Q9NPC2;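 active = ratio B-score over 3 SD below the library mean, with starting fluorescence within 5 SD of its mean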;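 also: negative B-score means less thallium flux so channel inhibition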
Target sequence (Q9NPC2 whole entry, looked up): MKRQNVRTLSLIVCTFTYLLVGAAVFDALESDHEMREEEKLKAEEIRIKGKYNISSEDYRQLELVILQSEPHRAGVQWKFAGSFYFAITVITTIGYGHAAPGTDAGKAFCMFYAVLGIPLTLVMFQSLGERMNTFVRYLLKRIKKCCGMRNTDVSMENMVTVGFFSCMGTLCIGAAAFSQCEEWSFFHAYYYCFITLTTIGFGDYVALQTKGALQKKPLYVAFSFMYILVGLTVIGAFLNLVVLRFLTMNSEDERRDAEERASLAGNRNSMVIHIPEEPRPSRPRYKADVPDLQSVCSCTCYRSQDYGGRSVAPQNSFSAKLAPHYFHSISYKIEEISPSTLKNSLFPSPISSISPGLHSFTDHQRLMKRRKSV
KCNQ1 act – potentiators or activators of KCNQ1 channel, primary screen, cell-based, thallium flux, high-throughput. CHO-K1 KCNQ1, thallium flux FluxOR fluorescence; active compounds read high. B-score at 10 µM. 310,000 tested, 0.35% active. AID 2648, 2010;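 active = fluorescence ratio B-score, a plate-corrected score, at least three library SD, with initial intensity B-score within 5 SD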
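assay system = KCNQ1-transfected CHO-K1 cells | medium = assay buffer with matched DMSO | probe or stimulus = depolarizing K+/Tl+ stimulus, K2SO4 and Tl2SO4 each 12.5 mM in 5x stock | dosing = single dose | incubation = dye 90 min, compound 20 min, room temperature | detection = kinetic FluxOR fluorescence, 10 s baseline plus 110 s post-stimulus | evaluation = ratio B score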
KCNK3 block – human KCNK3 channel inhibitors, primary screen, CHO cells, FluxOR thallium flux, B-score; 340,000 tested, 0.84% active; B-score at 10 µM; FluxOR fluorescence; active compounds read low;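 active = B-score under library mean minus 4 SD, starting fluorescence ratio at most library mean plus 5 SD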;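 also: more negative B-score means stronger inhibition of thallium flux through KCNK3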
Target sequence (O14649 whole entry, looked up): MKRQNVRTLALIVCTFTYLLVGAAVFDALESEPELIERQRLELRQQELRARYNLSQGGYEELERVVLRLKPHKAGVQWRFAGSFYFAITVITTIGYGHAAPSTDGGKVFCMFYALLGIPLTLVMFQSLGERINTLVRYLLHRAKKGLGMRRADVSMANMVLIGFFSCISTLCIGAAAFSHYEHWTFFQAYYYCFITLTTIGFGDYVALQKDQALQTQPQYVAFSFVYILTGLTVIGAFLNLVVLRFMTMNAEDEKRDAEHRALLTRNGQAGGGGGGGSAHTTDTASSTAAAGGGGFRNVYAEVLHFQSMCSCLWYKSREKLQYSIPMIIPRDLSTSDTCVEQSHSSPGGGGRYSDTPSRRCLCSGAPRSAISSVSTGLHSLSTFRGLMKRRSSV
Kir21 inh – inhibitors of mouse Kir2.1 inward-rectifier potassium channel. HEK293-Kir2.1, FluxOR thallium flux fluorescence; active compounds read low. B-score at 10 µM. 310,000 tested, 0.85% active. AID 1672, 2009;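 active = fluorescence ratio B-score at or below minus 3 SD of library scores, with starting-brightness B-score within 2 SD, cut at about -4.2 in these data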;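 also: channel flux triggered by added potassium and thallium sulfate stimulus; B-score of peak minus minimum fluorescence over baseline after thallium stimulus; more negative B-score means stronger Kir2.1 block with less thallium influx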
KCNQ1 inh valid – KCNQ1 potassium channel inhibitors, confirmation, cell-based, Tl flux, duplicate. shares compounds with KCNQ1 block. KCNQ1 cell line, FluxOR thallium flux fluorescence. inhibition, % at 10 µM. 1,600 tested, 93% active. AID 588353, 2011;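 active = primary screen active, with duplicate mean exceeding buffer control mean plus 3 SD of buffer wells, cut at about 28% in these data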
CHO KCNQ1 ctr – thallium flux effects in parental CHO cells, counter-screen for KCNQ1 inhibitor project, cell-based, Tl flux. parental CHO-K1, FluxOR thallium flux fluorescence ratio; active compounds read low; zero means no signal rise above baseline. shares compounds with KCNQ1 block. AID 588366, 2011. 1,600 tested, 21% active. fluorescence ratio (Tl flux) at 10 µM;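 active = mean of duplicate thallium-flux fluorescence ratios in parental host cells more than 5 SD below the buffer control mean, cut at about 0.38 in these data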;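 also: ratio is peak minus minimum fluorescence divided by baseline fluorescence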
KCNQ1 ephys val – KCNQ1 channel inhibitors, confirmation, orthogonal assay, cell-based, automated electrophysiology; shares compounds with KCNQ1 block; KCNQ1-CHO cells, automated patch clamp current; calls only at 10 µM; 490 tested, 20% active;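 active = KCNQ1 current drop exceeding 3 SD of negative control wells, seen in both duplicate runs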;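 also: steady state current during a 2 s step from -80 to +40 mV; negative values mean current inhibition and positive values mean potentiation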
KCNQ2 spec – KCNQ2 channel inhibition, selectivity assay for KCNQ1 inhibitor project, cell-based | shares compounds with KCNQ1 block | KCNQ2 cells, FluxOR thallium flux fluorescence | inhibition, % at 10 µM | 1,600 tested, 71% active;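 active = mean percent inhibition of the KCNQ2 thallium signal more than 5 SD above the buffer-only control wells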;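 also: KCNQ2 expressed in CHO cells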
KCNQ1 KCNE1 spec – KCNQ1/KCNE1 channel inhibition, selectivity assay for KCNQ1 inhibitor project, CHO-K1 cells, thallium flux, FluxOR | 1,600 tested, 77% active | shares compounds with KCNQ1 block | FluxOR thallium flux fluorescence | inhibition, % at 10 µM;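 active = mean percent inhibition of duplicate wells above the buffer-only control mean plus 3 SD of those controls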
KCNK9 block conf – KCNK9 potassium channel inhibitors, confirmation, HEK293 cells, thallium flux, duplicate. 4,900 tested, 43% active. FluxOR thallium flux fluorescence. shares compounds with KCNK9 block. inhibition, % at 10 µM;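 active = thallium signal inhibited by more than 5 SD of the compound-free buffer control wells, on both duplicate plates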
Kir2-1 spec – mouse Kir2.1 channel inhibition, confirmation, selectivity assay for KCNK9 modulator project, cell-based, HEK293, thallium flux; Kir2.1 cells, FluxOR thallium flux fluorescence; 4,900 tested, 4% active; AID 492993, 2010; shares compounds with KCNK9 block; inhibition, % at 10 µM;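 active = thallium signal drop more than 5 SD beyond the mean of the no-compound control wells, seen in both duplicate plates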;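 also: signal is fluorescence rise after thallium addition divided by baseline fluorescence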
KCNK9 uninduced – thallium flux in non-induced HEK293 cells, confirmation, counter-screen for KCNK9 inhibitor project, cell-based, second counter screen, non-induced KCNK9-HEK293 | shares compounds with KCNK9 block | FluxOR thallium flux | inhibition, % at 10 µM | 4,900 tested, 40% active | AID 492997, 2010;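 active = thallium signal drop beyond 5 SD of the untreated control mean, on both duplicate plates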
Each line names hits and unclear results; the compound was inactive in the other large screens (follow-up assays come after a bar, where shown). The list is not random: actives were taken first. Their share in the collection is about 3.7%.

CCOCCc1nnc(NC(=O)CCC2CCCCC2)s1	none
Cc1ccc(C)c(N2CCN(C(=O)C(Cc3ccccc3)n3cccc3)CC2)c1 (stereo not drawn)	KCNQ1 block 14, KCNK9 block -13 | KCNQ1 inh valid 116 | CHO KCNQ1 ctr 0.36 | KCNQ2 spec 103% | KCNQ1 KCNE1 spec 166% | KCNK9 block conf 58% | Kir2-1 spec inactive | KCNK9 uninduced 40%
O=C(COc1ccccc1)NC(NC(=S)Nc1ccccc1O)C(Cl)(Cl)Cl (stereo not drawn)	KCNQ1 block 9 | KCNQ1 inh valid 78 | CHO KCNQ1 ctr inactive | KCNQ2 spec 92% | KCNQ1 KCNE1 spec 53%
CN(C)CC(C)(C)CNS(=O)(=O)c1ccc(Cl)s1	none
CC(C)N(C(=O)COc1ccc(Br)cc1Cl)C(C)C	none
CC(=O)N1c2ccc(S(=O)(=O)N3CCC(C(=O)Nc4ccc(C)cn4)CC3)cc2CC1C (stereo not drawn)	none
Cc1nn(Cc2ccc(F)cc2)c2sc(C(=O)Nc3ccccc3N3CCOCC3)cc12	none
CCc1ccccc1NCC(=O)Nc1ccc(Cl)c(C(F)(F)F)c1	KCNQ1 block 8 | KCNQ1 inh valid 50 | CHO KCNQ1 ctr inactive | KCNQ2 spec 62% | KCNQ1 KCNE1 spec inactive | KCNK9 block conf inactive | Kir2-1 spec inactive | KCNK9 uninduced 40%
Cc1cc(C)c2c(c1)/C(=N\N=c1\sc3ccccc3n1C)C(=O)N2	none
CCCCc1noc(-c2c(-c3ccccc3Cl)noc2C)n1	none | KCNK9 block conf inactive | Kir2-1 spec inactive | KCNK9 uninduced inactive
CCOC(=O)C1CCN(C(=O)CNC(=O)c2nn(-c3ccc(OC)cc3OC)c(=O)c3ccccc23)CC1	none
Cc1ccc(CN(C(=O)c2cc(=O)c3cc(C)cc(C)c3o2)C2CCS(=O)(=O)C2)cc1 (stereo not drawn)	none
COc1cc2ccccc2cc1C(=O)Nc1ccccc1N1CCCC1	KCNQ1 block 20, KCNK9 block -9 | KCNQ1 inh valid 99 | CHO KCNQ1 ctr inactive | KCNQ1 ephys val inactive | KCNQ2 spec 82% | KCNQ1 KCNE1 spec 110% | KCNK9 block conf 35% | Kir2-1 spec inactive | KCNK9 uninduced 34%
CCOc1ccc(Nc2nc(Nc3ccc(O)cc3)nc(C)c2[N+](=O)[O-])cc1	none
N#Cc1c(N2CCN(C(=O)c3ccccc3Cl)CC2)nc(-c2ccccc2)c2c1CCCC2	KCNQ1 block 8 | KCNQ1 inh valid 92 | CHO KCNQ1 ctr 0.34 | KCNQ2 spec 102% | KCNQ1 KCNE1 spec 117% | KCNK9 block conf inactive | Kir2-1 spec inactive | KCNK9 uninduced inactive
Cc1ccccc1C(=O)OCC(=O)NCC1COc2ccccc2O1 (stereo not drawn)	none (no result: KCNQ1 block, hERG rescue, KCNK9 block, KCNQ1 act, Kir21 inh)
COc1ccc(S(=O)(=O)Nc2cc3[nH]c(=O)oc3cc2C)cc1	none
CS(=O)(=O)c1ccc(Oc2ccc(-c3nnco3)cc2)c([N+](=O)[O-])c1	none
CN1/C(=C\C(=O)Nc2cccc(Cl)c2)C(C)(C)c2ccccc21	KCNQ1 block 9, KCNK9 block -8.2 | KCNQ1 inh valid 120 | CHO KCNQ1 ctr inactive | KCNQ1 ephys val inactive | KCNQ2 spec 125% | KCNQ1 KCNE1 spec 169% | KCNK9 block conf 45% | Kir2-1 spec inactive | KCNK9 uninduced 34%
COc1ccc(-c2onc(C)c2-c2cnn(-c3ccccc3)c2)c(O)c1C	KCNQ1 block 6 | KCNQ1 inh valid 44 | CHO KCNQ1 ctr inactive | KCNQ2 spec 115% | KCNQ1 KCNE1 spec 39% | KCNK9 block conf inactive | Kir2-1 spec inactive | KCNK9 uninduced inactive
CCC(Oc1ccccc1)C(=O)Nc1ccccc1N1CCCCC1 (stereo not drawn)	KCNQ1 block 6, KCNK9 block -15 | KCNQ1 inh valid 121 | CHO KCNQ1 ctr inactive | KCNQ1 ephys val inactive | KCNQ2 spec 99% | KCNQ1 KCNE1 spec 143% | KCNK9 block conf 50% | Kir2-1 spec inactive | KCNK9 uninduced 41%
O=C(COc1ccccc1Cl)c1ccc2c(c1)CCCC2	KCNQ1 block 6 | KCNQ1 inh valid 94 | CHO KCNQ1 ctr inactive | KCNQ1 ephys val inactive | KCNQ2 spec 92% | KCNQ1 KCNE1 spec 119% | KCNK9 block conf inactive | Kir2-1 spec inactive | KCNK9 uninduced 37%
C=CCSc1nnc(C)c(/C=C/Nc2ccc(Cl)cc2)n1	KCNQ1 block 8, KCNK9 block -11 | KCNQ1 inh valid 73 | CHO KCNQ1 ctr 0.33 | KCNQ2 spec 106% | KCNQ1 KCNE1 spec 98% | KCNK9 block conf 30% | Kir2-1 spec inactive | KCNK9 uninduced 56%
